T cruzi HTS: intracellular Trypanosoma cruzi inhibition; intracellular Trypanosoma cruzi in host cells, plate reader; activity score (inhibition), % at 5.01 µM; 4.9% of 22,000 active; AID 651903; in the data active = activity score above about 55%; inconclusive = no clear call, values can overlap the other calls;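 also: parasites and compound incubated about four days before reading; 0% = median of neutral control wells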
INS-1E ATP HTS: preserves ATP levels in cytokine-treated INS-1E cells; INS-1E cytokine-induced death, ATP luminescence, 48 h; normalised: neutral wells 0, positive control 100; protection from cytokine-induced ATP loss, % at 10 µM; 0.1% of 20,000 active; AID 488910;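 active = mean replicate protection from cytokine-induced ATP loss at least 50% and at least 75% of replicates each reaching 50%; inconclusive = meets only one of the two criteria, mean or replicate share; inactive = fails both the mean and replicate share criteria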
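Assay system: INS-1E rat insulinoma cells. Amount: 8000 cells per well. Medium: phenol-red-free RPMI with 5% fetal bovine serum. Reagent: IL-1β, TNF-α and IFN-γ cytokine mix. Doses: one compound concentration, pin transfer. Schedule: 48 h co-treatment, 10 min post-lysis read. Detection: CellTiter-Glo luminescence measuring cellular ATP.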
A1 apoptosis 2: A1 inhibition read as caspase activation. MEF A1-2A-BIM cells, caspase-Glo luminescence, 3 h; percent of clofoctol response, DMSO zero. caspase activation, % (concentration not given with the values). 24,000 tested, under 10 active. AID 2465; in the data active = caspase activation above about 5.9%; inconclusive = no clear call, values can overlap the other calls; inactive = below about 2.2%
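Material: mouse embryonic fibroblasts co-expressing A1 and BIM (A1-2A-BIM), primed for A1 dependence / Quantity: 2500 cells/well / Buffer or medium: RPMI-1640 growth medium with 10% FBS / Doses: 50 nL compound per well, pinned / Schedule: 3 h compound exposure at 37 °C / Signal: Caspase-Glo luminescence (DEVD substrate) / Measure: Caspase-3/7 activation, seen as rise in luminescence signal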
Active calls of the source: *; u = inconclusive; x = not tested or not shown. Only a selection was taken, and hits are over-represented in it overall.

SMILES | T cruzi HTS | INS-1E ATP HTS | A1 apoptosis 2
C[C@H](CO)N1C[C@H](C)[C@@H](CN(C)CC2CC2)Oc2c(NC(=O)Nc3ccc4c(c3)OCO4)cccc2C1=O | 57.6* | -5.4 | -0.4
C[C@H]1CN([C@@H](C)CO)C(=O)c2cccc(NC(=O)Nc3ccc(F)cc3)c2O[C@@H]1CN(C)Cc1ccc(C(F)(F)F)cc1 | 13.2 | -11.1 | -1.2
CC(C)(C)OC(=O)Nc1ccc(/C=N/NC(=O)c2ccc(C(=O)NO)cc2)cc1 | -17.3 | 17.1 | x
C[C@H]1CN([C@@H](C)CO)C(=O)Cc2cc(N(C)C)ccc2O[C@@H]1CN(C)Cc1ccc(C(F)(F)F)cc1 | 73.8* | 1.7 | 1.1
C[C@H](CO)N1C[C@H](C)[C@@H](CN(C)Cc2ccc(Oc3ccccc3)cc2)Oc2c(NC(=O)c3cnccn3)cccc2C1=O | u | -42.4 | x
COc1ccc(S(=O)(=O)Nc2ccc3c(c2)CC(=O)N([C@H](C)CO)C[C@H](C)[C@H](CN(C)Cc2ccc(C(=O)Nc4ccccc4N)cc2)O3)cc1 | 59.2* | 53.0* | 0.0
COc1cc(/C=N/NC(=O)c2cccc(C(=O)NO)c2)cc(OC)c1OC | -4.9 | 3.4 | x
Cc1ccc(F)cc1S(=O)(=O)N[C@@H]1CCN(Cc2ccc(CC(C)C)cc2)C1 | x | x | 0.5
Cc1ccc(S(=O)(=O)Nc2ccc3c(c2)CC(=O)N([C@H](C)CO)C[C@@H](C)[C@@H](CN(C)Cc2ccc(Oc4ccccc4)cc2)O3)cc1 | 65.1* | -22.0 | x
C[C@@H]1CN([C@@H](C)CO)C(=O)c2cccc(NC(=O)c3ccncc3)c2O[C@H]1CN(C)Cc1ccc2c(c1)OCO2 | 59.4* | 3.5 | -0.4
C[C@@H]1CN([C@H](C)CO)C(=O)c2cc(NC(=O)Nc3ccc(C(F)(F)F)cc3)ccc2O[C@@H]1CN(C)C(=O)Nc1ccc(C(F)(F)F)cc1 | 41.2 | -14.6 | x
C[C@@H]1CN([C@@H](C)CO)C(=O)CCCn2nncc2CO[C@H]1CN(C)S(=O)(=O)c1ccc(Oc2ccccc2)cc1 | 8.4 | x | 0.0
COc1ccc(Br)c(/C=N/NC(=O)CCCCC(=O)NO)c1 | x | x | -0.1
C[C@@H]1CN([C@@H](C)CO)C(=O)Cc2cc(NS(=O)(=O)c3cccs3)ccc2O[C@H]1CN(C)CC1CC1 | x | x | -0.4
C[C@H](CO)N1C[C@H](C)[C@@H](CN(C)Cc2ccc(C(=O)Nc3ccccc3N)cc2)Oc2ccc(NC(=O)Nc3ccc(F)cc3)cc2CC1=O | x | x | -0.2
Cc1noc(C)c1S(=O)(=O)Nc1ccc2c(c1)C(=O)N([C@@H](C)CO)C[C@@H](C)[C@H](CN(C)Cc1ccc(C(F)(F)F)cc1)O2 | 27.6 | -17.7 | x
C[C@H](CO)N1C[C@H](C)[C@H](CN(C)Cc2ccc(C(=O)Nc3ccccc3N)cc2)Oc2ccc(NC(=O)Nc3ccc4c(c3)OCO4)cc2C1=O | 74.4* | -2.7 | -0.1
C[C@H]1CN([C@@H](C)CO)C(=O)c2cccc(NC(=O)Nc3ccc(C(F)(F)F)cc3)c2O[C@H]1CN(C)Cc1ccc(C(F)(F)F)cc1 | 63.1* | -55.3 | x
O=C(CCCCC(=O)N/N=C/c1ccc(Br)cc1)NO | x | x | -0.3
COc1ccc(NC(=O)Nc2ccc3c(c2)C(=O)N([C@@H](C)CO)C[C@H](C)[C@@H](CN(C)Cc2ccc(Cl)c(Cl)c2)OCCCC[C@@H](C)O3)cc1 | x | x | 0.5
C[C@H](CO)N1C[C@H](C)[C@@H](CN(C)Cc2ccc(Oc3ccccc3)cc2)Oc2c(NS(=O)(=O)c3ccc(Cl)cc3)cccc2C1=O | 64.9* | -15.4 | x
C[C@@H]1CN([C@@H](C)CO)C(=O)c2cc(NC(=O)Nc3ccc4c(c3)OCO4)ccc2O[C@H]1CN(C)Cc1ccc(C(=O)Nc2ccccc2N)cc1 | 54.9 | -18.7 | 0.1
C[C@@H]1CCCCO[C@@H](CN(C)S(=O)(=O)c2ccc(Cl)cc2)[C@@H](C)CN([C@H](C)CO)C(=O)c2cc(NS(=O)(=O)c3ccc(Cl)cc3)ccc2O1 | 58.8* | -14.9 | -0.9
C[C@@H]1CN([C@H](C)CO)C(=O)c2cccc(NS(=O)(=O)c3ccccc3)c2O[C@H]1CN(C)Cc1ccc(C(=O)Nc2ccccc2N)cc1 | 47.0 | -10.3 | x
C=CCNC(=O)[C@H]1[C@@H]2C(=O)O[C@@H](c3ccccc3)[C@@H](c3ccccc3)N2[C@@H](c2ccc(OCCO)cc2)[C@]12C(=O)N(C(=O)OCCOC)c1ccc(C#CC3(O)CCCCCC3)cc12 | x | x | 0.5
C[C@@H]1CN([C@@H](C)CO)C(=O)c2cccc(NC(=O)c3ccncc3)c2O[C@H]1CN(C)Cc1ccncc1 | -16.7 | 12.6 | -0.7
COc1ccc(NC(=O)Nc2cccc3c2O[C@H](CN(C)Cc2ccc(Cl)c(Cl)c2)[C@H](C)CN([C@H](C)CO)C3=O)cc1 | 16.1 | -35.6 | x

Assay outcomes as filed in PubChem.
